Compound activity (PubChem)
thrombin 1536: thrombin (human) inhibition. alpha-thrombin, Boc-VPR-AMC fluorogenic substrate cleavage. inhibition, % at 5 µM. hit rate 0.26% among 220,000;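 active means inhibition at or above 40%; inactive means inhibition below 40%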
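Assay system: human alpha-thrombin enzyme. Reagent: Boc-VPR-AMC substrate, 15 µM final. Compound dosing: one concentration per compound, 5 µM, with 0.2% DMSO. Incubation: room-temperature reaction. Technique: AMC fluorescence, 355/460 nm. Measure: % inhibition relative to enzyme controls and enzyme-free blanks.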
FXIa inh: factor XIa (human) inhibition | AID 798 | purified FXIa, Boc-Glu-Ala-Arg-AMC fluorogenic substrate | hit rate 0.14% among 220,000 | inhibition, % at 5 µM;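 active means inhibition of at least 40%; inactive means inhibition below 40%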;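 further: fluorescence of freed AMC excited at 355 nm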
KLK5 inh: inhibitors of human kallikrein 5; recombinant hK5, fluorogenic AMC substrate cleavage; Q9Y337; hit rate 0.59% among 210,000; inhibition, % at 5 µM;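 active means inhibition of 40% or more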
Biofilm kill mix: mixtures killing C. albicans biofilm; C. albicans biofilm persisters + clotrimazole, fluorescence viability; primary screen in compound mixtures of four per well; inhibition, % at 7.6 µM; hit rate 0.02% among 120,000; AID 1242;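 active means inhibition above 30.3% in the primary screen of four-compound pools, then above 30% when the compound was retested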;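 further: compounds exposed to preformed 24 h biofilms for 48 h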
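Assay system: C. albicans biofilms / Medium: RPMI/MOPS medium, pH 7.0 / Schedule: biofilm formation 24 h, compound exposure 48 h, 37 °C / Measured by: Alamar Blue fluorescence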
Furin inh: human furin inhibition | P09958 | purified furin, fluorogenic substrate cleavage | inhibition, % at 20 µM or 30 µM | hit rate 0.061% among 220,000; in the data active means inhibition above about 25%
FXIIa inh 1536: blocks human coagulation factor XIIa protease activity; inhibition, % at 5 µM; P00748; AID 800; hit rate 0.3% among 220,000; purified FXIIa, Boc-QGR-AMC fluorogenic substrate, 2 h; in the data active means inhibition above about 40%
Target sequence (P00748 20-372 limits assumed): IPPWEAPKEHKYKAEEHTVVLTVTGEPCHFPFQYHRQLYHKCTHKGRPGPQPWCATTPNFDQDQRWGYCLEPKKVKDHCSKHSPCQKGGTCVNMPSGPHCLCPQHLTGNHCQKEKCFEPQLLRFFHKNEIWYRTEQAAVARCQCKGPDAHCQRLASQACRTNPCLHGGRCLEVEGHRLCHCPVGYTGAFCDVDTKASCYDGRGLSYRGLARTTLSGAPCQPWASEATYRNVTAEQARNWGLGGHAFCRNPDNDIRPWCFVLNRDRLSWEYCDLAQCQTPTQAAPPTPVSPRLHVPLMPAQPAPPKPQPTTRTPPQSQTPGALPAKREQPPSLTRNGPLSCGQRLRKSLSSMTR
Target sequence (P00748 373-615 limits assumed): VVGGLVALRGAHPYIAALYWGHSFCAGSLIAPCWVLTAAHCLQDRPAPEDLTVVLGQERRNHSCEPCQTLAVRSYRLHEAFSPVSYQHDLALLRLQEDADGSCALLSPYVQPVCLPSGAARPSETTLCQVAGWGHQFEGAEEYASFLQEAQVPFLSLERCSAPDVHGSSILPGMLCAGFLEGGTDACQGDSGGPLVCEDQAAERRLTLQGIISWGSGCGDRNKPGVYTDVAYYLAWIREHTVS
Hits are given with their value; – = inactive; · = no result shown. A selection: hits, their analogues and other compounds. The true share with any hit is near 1.1%.

SMILES	thrombin 1536	FXIa inh	KLK5 inh	Biofilm kill mix	Furin inh	FXIIa inh 1536
Cc1ccccc1SCCNC(=O)CCc1ccccc1	–	–	–	–	–	–
CCC1CCCCN1C(=S)Nc1cccc(S(=O)(=O)N(C)C)c1 (centres undefined)	–	–	49	–	–	–
CCc1cccc(CC)c1N(COC)C(=O)Cn1c(CO)nc2ccccc21	–	–	–	·	–	43
COc1cnc(-c2ccccn2)nc1Sc1ccc(F)cc1	–	–	–	–	–	–
O=C(Nc1ccc(N2CCOCC2)cc1)C1CCN(S(=O)(=O)c2ccccc2F)CC1	70	–	–	–	–	–
Cc1ccc(-c2cc(C(=O)Nc3ccc(S(=O)(=O)Nc4cc(C)on4)cc3)c3ccccc3n2)c(C)c1	–	–	–	·	–	72
O=C(CC(Nc1ccccc1)c1ccccc1)C1CC1 (centres undefined)	–	–	–	–	–	–
CCOc1ccc(N=C2NN=C(c3cc(C)n(CC4CCCO4)c3C)CS2)cc1 (centres undefined)	–	–	45	–	–	–
CN(C)C(=O)c1cn(N(C)c2ncc(C(F)(F)F)cc2Cl)c(=O)c2ccccc12	–	–	–	·	–	–
Cc1csc(SCC(=O)Nc2c(C)n(C)n(-c3ccccc3)c2=O)n1	–	–	–	·	–	–
O=C1C2C3c4ccccc4C(c4ccccc43)C2C(=O)N1/N=C/c1cccc(O)c1 (centres undefined)	–	–	42	·	–	–
COc1ccc(Oc2ccccc2/C=N/O)cc1	–	–	117	·	–	–
Cc1ccc(NCc2cccnc2)c(Br)c1	–	–	47	–	–	–
Cc1nc(NC(=O)CSc2nnc(N)s2)c(Cl)cc1Cl	–	–	–	–	–	–
CCOCCCN(C(=O)Cn1nnc(-c2ccc(C)o2)n1)C(C(=O)NCC1CCCO1)c1ccc(F)cc1 (centres undefined)	–	–	–	–	–	–
C=CCN1C(=O)C(C)NC1=S (centres undefined)	–	–	–	–	–	–
O=C(/C=C/c1cccc([N+](=O)[O-])c1)n1cnc2ccccc21	–	–	–	–	–	–
CN1CC(=O)N(CC(=O)Nc2ccc3c(c2)CCC3)C1=O	–	–	–	–	–	–
Cc1ccc(-c2cc(Cc3ccccn3)c(=O)[nH]n2)cc1	–	–	–	–	–	–
COCCNC(=O)c1ccc(NS(=O)(=O)c2cc(C)ccc2C)cc1	–	–	42	·	–	–
CC1(C)NC(=O)N(CC(O)COc2ccccc2-c2ccccc2)C1=O (centres undefined)	–	–	–	·	–	–
CC(C)(C)SCCNS(=O)(=O)c1ccccc1	–	–	43	·	–	50
CSC1=N/C(=C\c2ccc(C)o2)C(=O)S1	104	–	102	·	–	–
CC(NC(=O)COc1ccccc1)C(c1cccs1)N1CCCC1 (centres undefined)	–	–	–	–	–	–
COc1ccc(-n2cc(C#N)c(=O)n(Cc3ccc(F)cc3)c2=O)cc1	–	–	–	–	–	–
SMILES	thrombin 1536	FXIa inh	KLK5 inh	Biofilm kill mix	Furin inh	FXIIa inh 1536
Cc1sc(NC(=O)CSc2nnnn2C2CCCC2)c(C#N)c1C	–	–	–	·	–	44
Cc1cc(OC(=O)c2ccc(Cl)cc2Cl)nc(C)n1	–	–	–	·	–	45
Clc1ccc(-c2ccc(SCc3ccccn3)nn2)cc1	–	–	43	·	–	–
CN(C)S(=O)(=O)c1cccc(NC(=S)N2CCCCC2CO)c1 (centres undefined)	·	–	–	–	–	–
Cc1cc(Br)ccc1OCCCCN1CCCCC1	–	–	–	–	–	–
COc1cc(C(=O)Nc2ccc(S(=O)(=O)Nc3cc(C)on3)cc2)cc(OC)c1OC	–	–	47	·	–	–
CCOC(=O)/C(C(=O)Nc1ccccc1Cl)=C1/NC(C)(C)Cc2ccccc21	–	–	–	·	–	–
O=C(COC(=O)COc1ccccc1[N+](=O)[O-])NC1CCCC1	–	–	–	–	–	–
O=C(Cc1ccccc1)NCC(=O)N/N=C/c1ccc(Cl)cc1	–	–	–	–	–	–
O=C(CN1C(=O)C2C3C=CC(C4CC34)C2C1=O)Nc1cnc2ccccc2c1 (centres undefined)	–	–	–	–	–	–
